# Experimental data collected from several papers.
# Each line is one published result; the experiments were not run side by side.
# SIRT6: NAD-dependent protein deacylase sirtuin-6 (SIRT6, Homo sapiens, UniProt Q8N6T7)
# HTR6: 5-hydroxytryptamine receptor 6 (HTR6, Homo sapiens, UniProt P50406)
# CCR5: C-C chemokine receptor type 5 (CCR5, Homo sapiens, UniProt P51681)
# HTR7: 5-hydroxytryptamine receptor 7 (HTR7, Homo sapiens, UniProt P34969)
# Plasmepsin II: Plasmepsin II (Plasmodium falciparum, UniProt P46925)
# Adra1a: Alpha-1A adrenergic receptor (Adra1a, Rattus norvegicus, UniProt P43140)
SMILES,target,test,test system,setting,inhibition
CCN(Cc1ccccc1C(F)(F)F)C(=O)C1CCN(S(=O)(=O)c2ccc3[nH]ncc3c2)CC1,"Platelet-activating factor receptor (PTAFR, Homo sapiens, UniProt P25105)","ligand displacement, radioligand",,10 µM,7%
NC(=O)c1ccc(C(=O)NOCc2ccc(Sc3cccc(F)c3)c(C(F)(F)F)c2)cc1,SIRT6,"enzyme activity, inhibitor, fluorescence",,100 µM,97.6%
C1=CSC(=C2SC=CS2)S1,"Ubiquitin carboxyl-terminal hydrolase 14 (USP14, Homo sapiens, UniProt P54578)","enzyme activity, inhibitor",,17 µM,54%
NC(=O)c1ccc(C(=O)NOCc2ccc(Sc3cc(Cl)cc(Cl)c3)c(C(F)(F)F)c2)cc1,SIRT6,"enzyme activity, inhibitor, fluorescence",,100 µM,100%
CCN(CC)CCNC(=O)C1CCN(c2ccc3nnc(-c4cccc(C)c4)n3n2)CC1,"Sodium channel protein type 5 subunit alpha (SCN5A, Homo sapiens, UniProt Q14524)","ion current, inhibitor, patch clamp",CHO,10 µM,9.9%
Cc1ccc(Sc2ccc(CONC(=O)c3ccc(C(N)=O)cc3)cc2C(F)(F)F)cc1,SIRT6,"enzyme activity, inhibitor, fluorescence",,100 µM,98.6%
CCCNc1nc2ccccc2n1Cc1ccc(Cl)cc1,HTR6,ligand displacement,,10 µM,36.6%
C/C(=C\C(=O)OCCCCCCCCC(=O)O)C[C@@H]1OC[C@H](C[C@@H]2O[C@H]2[C@@H](C)[C@H](C)O)[C@@H](O)[C@H]1O,CCR5,"calcium signal, antagonist",U87/CD4/CCR5,0.8 µM,52%
O=C(c1ccc(Cl)cc1)N(Cc1ccccc1)C1CCCCC1,HTR7,"ligand displacement, radioligand",,10 µM,19.2%
O=[N+]([O-])c1ccc(N2CCC(NCCC(O)c3ccc(F)c4ccccc34)CC2)c(C(F)(F)F)c1 (centres unmarked),Plasmepsin II,"enzyme activity, inhibitor",,5 µM,9%
CNC(=O)c1cc2c(Oc3ccc(NC(=O)C4(C(=O)Nc5ccc(F)cc5)CC4)cc3)ccnc2cc1OC,"Angiopoietin-1 receptor (TEK, Homo sapiens, UniProt Q02763, R849W)","enzyme activity, inhibitor, radiometric",,1 µM,99%
CN(C)C1CCN(CC#Cc2nn(C3CCCC3)c3nc(NCc4ccccc4)ncc23)C1 (centres unmarked),"Serine/threonine-protein kinase pim-1 (PIM1, Homo sapiens, UniProt P11309)","enzyme activity, inhibitor, FRET",,10 µM,2%
COc1cc2c3c(c1OCc1ccc(Br)cc1)-c1cc4c(cc1CC3N(C)CC2c1ccccc1)OCO4 (centres unmarked),HTR7,"ligand displacement, radioligand",,10 µM,-22.6%
Cc1ccc(CNC(=O)[C@H](CCc2ccccc2)NC(=O)[C@H](CCc2ccccc2)NC(=O)[C@H](CCc2ccccc2)NC(=O)c2cnc(C)cn2)cc1,"Cathepsin B (CTSB, Homo sapiens, UniProt P07858)","enzyme activity, inhibitor",,100 µM,-15%
COC(=O)c1ccc(C(=O)NOCc2ccccc2)cc1,SIRT6,"enzyme activity, inhibitor, fluorescence",,100 µM,52.2%
CC1=NN(c2ccccc2)CC1,"NADPH oxidase 4 (NOX4, Homo sapiens, UniProt Q9NPH5)","enzyme activity, inhibitor, fluorescence",,"100 µM, cell membranes",> 40%
O=C(NCCNC(=O)c1n[nH]c(=O)c2ccccc12)c1cccc(CN2C(=O)CNC2=O)c1,"Poly [ADP-ribose] polymerase 2 (PARP2, Homo sapiens, UniProt Q9UGN5)","enzyme activity, inhibitor",,0.5 µM,~50%
NC(=O)c1ccc(C(=O)NOCc2ccc(Sc3ccccc3Cl)c(C(F)(F)F)c2)cc1,SIRT6,"enzyme activity, inhibitor, fluorescence",,100 µM,99.1%
O=C(c1ccc(F)cc1)N(Cc1ccccc1)C1CCCCC1,Adra1a,cell-free assay,,10 µM,-1%
CC(C)(C)c1ccc(CONC(=O)c2ccc(C(N)=O)cc2)cc1,SIRT6,"enzyme activity, inhibitor, fluorescence",,100 µM,95.1%
OC(CCN1CCN(c2ccc(C(F)(F)F)cc2)CC1)c1csc2ccc(F)cc12 (centres unmarked),Plasmepsin II,"enzyme activity, inhibitor",,5 µM,0%
COc1cccc(Sc2ccc(CONC(=O)c3ccc(C(N)=O)cc3)cc2C(F)(F)F)c1,SIRT6,"enzyme activity, inhibitor, fluorescence",,100 µM,100%
CC/C(=N\NC(=O)NCc1cccc(O)c1)c1ccc(O)c(C)c1O,"ALK tyrosine kinase receptor (ALK, Homo sapiens, UniProt Q9UM73, L1196M)","enzyme activity, inhibitor",,0.1 µM,3%
COc1ccccc1CONC(=O)c1ccc(C(N)=O)cc1,SIRT6,"enzyme activity, inhibitor, fluorescence",,100 µM,60.5%
OCc1cc(C(O)CNCCCCCCOCCCCc2ccccc2)ccc1O (centres unmarked),CCR5,"calcium signal, antagonist",U87/CD4/CCR5,100 µM,60%
C=CCC1(/C=C(\C)C=C)SC(=O)C(CC)=C1O (racemic),"Nicotinamide N-methyltransferase (NNMT, Homo sapiens, UniProt P40261)","enzyme activity, inhibitor",,10 µM,~35%
CCN(CC)c1ccc(C2Nc3ccc(C(=O)c4ccccc4)cc3NC3=C2C(=O)CC(C)(C)C3)cc1 (centres unmarked),HTR6,"ligand displacement, radioligand",,10 µM,30%
O=[N+]([O-])c1ccc(N2CCN(CCC(O)c3ccc(F)cc3)CC2)c(C(F)(F)F)c1 (centres unmarked),Plasmepsin II,"enzyme activity, inhibitor",,5 µM,0%
CN1CC(Oc2cnc(C#N)cc2-c2ccn3nc(NC(=O)C4CC4)cc3c2)C1,"[Pyruvate dehydrogenase (acetyl-transferring)] kinase isozyme 4, mitochondrial (PDK4, Homo sapiens, UniProt Q16654)","enzyme activity, inhibitor",,1 µM,2%
CN(Cc1ccc(NC(=O)C2=Cc3cc(-c4ccc(OCCCO)cc4)ccc3CCC2)cc1)C1CCOCC1,"C-C chemokine receptor type 2 (CCR2, Homo sapiens, UniProt P41597)","ligand displacement, radioligand",,"1 µM, cell membranes",51%
O=C(Nc1ccc(S(=O)(=O)N2CCC(Cl)CC2)cc1)c1ccc([N+](=O)[O-])o1,Adra1a,"ligand displacement, radioligand",,10 µM,19%
Ic1cccc2cnccc12,Adra1a,"ligand displacement, radioligand",,10 µM,9%
